# Beta2AR agonist = human beta-2 adrenergic receptor agonism by FAP. response, % (concentration not given with the values). hit rate 0.43% among 340,000. Am2.2-beta2AR cells, FAP receptor internalization, flow cytometry. AID 504454. P07550;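 active = response above a set limit, near 3 SD of response in nonfluorescent compounds, cut at about 42% in these data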
# Target sequence (P07550 whole entry, looked up): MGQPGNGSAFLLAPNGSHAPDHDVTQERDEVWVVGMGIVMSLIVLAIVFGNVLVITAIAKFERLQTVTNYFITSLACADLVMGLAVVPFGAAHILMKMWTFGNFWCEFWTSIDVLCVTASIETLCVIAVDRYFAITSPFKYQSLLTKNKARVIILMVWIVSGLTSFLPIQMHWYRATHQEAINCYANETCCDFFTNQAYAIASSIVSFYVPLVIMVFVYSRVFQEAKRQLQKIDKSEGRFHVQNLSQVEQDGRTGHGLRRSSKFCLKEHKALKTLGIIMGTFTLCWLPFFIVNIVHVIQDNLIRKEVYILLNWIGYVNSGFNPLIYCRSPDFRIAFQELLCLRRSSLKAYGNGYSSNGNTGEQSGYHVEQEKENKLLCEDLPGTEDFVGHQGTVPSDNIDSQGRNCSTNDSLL
# rCAG RNA binder = binds r(CAG) RNA repeats. hit rate 1.3% among 370,000. r(CAG) RNA repeat, TO-PRO-1 dye displacement fluorescence. AID 651821. inhibition, % at 3 µM;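 active = inhibition above the plate cutoff, the mean of all test compounds on that plate plus 3 SD, cut at about 35% in these data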;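 note: 0% = DMSO alone and 100% = 100 µM mitoxantrone as full dye displacement; higher means more dye released from RNA so lower well fluorescence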
# MPTP inh = blocks calcium-induced mitochondrial swelling; hit rate 1.4% among 360,000; inhibition, % at 10 µM; AID 602449; isolated mouse mitochondria, Ca2+ swelling absorbance, 30 min;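 active = inhibition of 50% or more, scaled per plate between neutral and stimulator controls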;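 note: 0% = DMSO wells given calcium and 100% = 1 mM EGTA wells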
# V-ATPase pH = alters yeast V-ATPase proton transport; hit rate 0.37% among 350,000; response, % at 10 µM; S. cerevisiae, pHLuorin cytosolic pH fluorescence; AID 504577; in the data active = response mostly above about 7.3%, no sharp cut-off; inactive = mostly below about 5.4%; note: actives read high
# Granule exo inh = blocks lytic granule exocytosis. TALL-104 LAMP-1 surface exposure, flow cytometry; cells stimulated with thapsigargin and PMA. inhibition, % at 10 µM. hit rate 0.66% among 360,000. AID 651702;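 active = inhibition above about 55%, limit read from the data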
# T cell HTS = T cell immune modulators affecting CD8 T cell-vesicle binding; 2C CD8+ T cell-vesicle binding, flow cytometry; active compounds read low; response (vesicle binding), % at 7 µM; hit rate 0.068% among 330,000;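 active = response, share of CD8 T cells binding vesicles, and their 90th percentile fluorescence all below set limits, cut at about 80% in these data, passing the limit was not always enough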;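 note: values below 100% mean blocked vesicle binding to the CD8+ T cells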
#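 Read-out – percent CD8+ FL2 mean versus row control · System – murine 2C transgenic CD8+ T lymphocytes · Times – 1.5 h cell–vesicle binding at 37 °C, then 20 min icy labelling · Control set – naked vesicles low, QL9 vesicles with vehicle high · Detection – cytometric PE anti-B7-1 and Alexa647 anti-CD8 signals after 1% paraformaldehyde fixation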
# Rh123 counter = Rhodamine 123 counter-screen of mitochondrial pore hits; shares compounds with MPTP inh; isolated mitochondria, membrane potential, Rhodamine 123 fluorescence; inhibition, % at 10 µM; hit rate 78% among 5,000; in the data active = inhibition above about 22%;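 note: 0% = DMSO vehicle and 100% = positive control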
# MPTP swell DR = dose response confirmation of mitochondrial permeability transition pore inhibitors; shares compounds with MPTP inh; isolated mitochondria swelling, absorbance; IC50, µM; hit rate 58% among 780; AID 651561; in the data active = IC50 below about 20 µM
# MPTP cs DR = counter-screen for mitochondrial permeability transition pore inhibitors, dose response | shares compounds with MPTP inh | isolated mitochondria counterscreen, fluorescence read-out | IC50, µM | hit rate 49% among 780 | AID 651564; in the data active = IC50 below about 80 µM
# The depositor's hits bear a star; i = inactive; · = not tested or not shown. Sampled rows, rich in hits. Any-hit rate of the full collection: about 3.8%.
SMILES,Beta2AR agonist,rCAG RNA binder,MPTP inh,V-ATPase pH,Granule exo inh,T cell HTS,Rh123 counter,others
COC(=O)c1cc(S(=O)(=O)NCC2CCN(C(=O)C(=O)c3cccs3)CC2)cs1,·,4,·,·,·,·,·,
CN(C)S(=O)(=O)c1ccc(-c2csc(N/N=C/c3ccc(O)cc3)n2)cc1,47*,32,58*,4,101*,427,43*,
CN(CCCOC(=O)c1occ2ccccc12)C1CN(Cc2cn(Cc3ccccc3Cl)nn2)S(=O)(=O)C1 (configuration not stated),·,5,·,·,·,·,·,
O=c1c2c(-c3ccccc3)csc2nc2c3ccccc3c(NCCN3CCOCC3)nn12,107*,7,58*,3,67*,·,-17,
O=C(CSc1nc(-c2cccs2)cc(C(F)(F)F)n1)Nc1cc(OCC(F)(F)F)cc([N+](=O)[O-])c1,-23,1,100*,2,-3,762,79*,
O=C(Nc1cccnc1)c1ccc(Cl)c(S(=O)(=O)N2CCCCC2)c1,4,-4,-2,1,-1,0,·,
CSc1nc(Cl)c(Cc2ccc(OC(C)C)cc2)c(N(C)C)n1,0,-6,60*,-1,0,151,10,MPTP swell DR=i;MPTP cs DR=35*
O=C(NCC1COCCO1)C1CCN(S(=O)(=O)c2ccc(Br)s2)CC1 (configuration not stated),·,2,·,·,·,·,·,
CC(=O)N1CCc2cc(S(=O)(=O)NCCC(=O)NCc3ccc(Cl)cc3)ccc21,·,7,·,·,·,·,·,
COC(=O)C1=C(C)N(Cc2ccccc2C(F)(F)F)C(=NCc2ccccc2C(F)(F)F)NC1c1ccc(Cl)cc1 (configuration not stated),·,3,·,·,·,·,·,
CCOc1ccc(OCc2cccc(C(=O)Nc3ccc(CN4CCCCC4)cc3)c2)cc1,17,1,87*,7,34,306,-12,MPTP swell DR=2.4*;MPTP cs DR=43*
CN1CCN(CCCN2c3ccccc3Sc3ccc(S(=O)(=O)N(C)C)cc32)CC1,12,0,1,-4,23,611,·,
COCc1[nH]nc2c1C(c1ccc(C)cc1)N(Cc1ccccc1)C2=O (configuration not stated),·,1,·,·,·,·,·,
O=C(Nc1ccccc1)Nc1nc(-c2ccc(F)cc2)cs1,2,32,92*,-1,0,200,86*,
O=C(O)c1cccc(S(=O)(=O)N(Cc2ccccc2)c2ccccc2)c1,6,12,-1,-1,-1,257,·,
O=C(Nc1ccc(S(=O)(=O)N2CCN(Cc3ccccc3)CC2)cc1)c1cnccn1,-2,1,73*,-2,0,331,42*,
CCOc1ccccc1OCCCCCc1c(C)n[nH]c1C,9,-9,81*,·,-1,285,47*,
CC1(C)CC(NC(=O)c2cccc(S(=O)(=O)N(Cc3ccccc3)c3ccccc3)c2)CC(C)(C)N1,33,1,83*,-7,20,370,-17,MPTP swell DR=9.5*;MPTP cs DR=>80
CCCCCCc1cc2cc(C(=O)NCc3ccccc3)c(=N)oc2cc1O,-22,10,86*,-2,2,484,74*,
COc1ccc(C(=O)/C=C(\Nc2ccc(F)cc2)c2ccc(OC)cc2OC)c(OC)c1,·,7,·,·,·,·,·,
CCOc1ccc(NS(=O)(=O)c2cc(NC(=O)c3ccc(C)cc3)ccc2Cl)cc1,17,18,90*,-2,20,172,56*,
O=C(c1ccccc1Oc1ccccc1)N1CCC(Oc2cccnc2)CC1,·,0,·,·,·,·,·,
Cc1ccc(S(=O)(=O)N2[C@H](c3cccc(Cl)c3)CC(=O)[C@@H]3CN(S(=O)(=O)c4ccccc4C)[C@H](c4ccc(Cl)cc4)C[C@@H]32)cc1,·,18,81*,0,-4,·,69*,
Cc1ccc(N/C=C/C(=O)c2cccs2)cc1C,6,3,1,-1,0,199,·,
Cc1ccc(CNCCC2=CCCCC2)cc1,13,9,65*,10,8,343,-2,MPTP swell DR=19*;MPTP cs DR=48*
SMILES,Beta2AR agonist,rCAG RNA binder,MPTP inh,V-ATPase pH,Granule exo inh,T cell HTS,Rh123 counter,others
CCCc1c(NC(=O)Nc2ccc(Cl)cc2Cl)cnn1-c1ccccc1,0,-8,83*,-1,17,720,76*,
CN1CCN(C(c2ccc(Br)cc2)c2cc(Cl)c3cccnc3c2O)CC1 (configuration not stated),38,9,76*,-1,54,323,-21,
O=[N+]([O-])c1ccc(NC(=S)N2CCN(c3ccccc3)CC2)cc1,-8,2,72*,-4,4,i,84*,
CN(C)c1ccc(C=c2c3cc(O)ccc3n3c2cc(-c2ccccc2)[n+]3C)cc1,-124,25,53*,-1,26,·,59*,
CC(NC(=O)[C@H](C)N1C(=O)N2CCc3c([nH]c4ccccc34)[C@@]2(C)C1=O)c1ccccc1 (some centres not stated),-6,-5,1,1,-4,360,·,
COC(=O)C/C=C/[C@@H](C)[C@H](NC(=O)OCC(Cl)(Cl)Cl)c1ccc(-c2ccccc2)cc1,·,7,·,·,·,·,·,
CCCCCc1cc(=O)oc2c(C(CCN3CCCC(C)C3)c3cc(OC)c(OC)c(OC)c3)c(OC)cc(OC)c12 (configuration not stated),14,·,9,-5,17,247,·,
CC(C)Oc1ccc(CNC(=S)Nc2ccccc2)cc1Cl,-3,0,26,-3,4,235,·,
CN(C)CCOCCOc1ccc(Cl)cc1C(C)(C)C,23,-7,2,0,9,514,·,
O=C(Nc1cccc(Cl)c1)c1ccc(F)c(S(=O)(=O)NCc2ccc3c(c2)OCO3)c1,-5,8,51*,0,-4,322,66*,
Nc1nc2cc3c(cc2cc1C(=O)NCc1ccc(F)cc1)OCO3,·,·,86*,·,-2,·,95*,
O=C(Cc1ccc(F)cc1)Nc1nc(-c2ccc(F)c(F)c2)cs1,15,2,59*,-4,14,671,86*,
CC(C)C[C@H]1COc2cccc(N3CCOCC3)c2S(=O)(=O)N1,·,0,·,·,·,·,·,
C[n+]1c(-c2ccccc2)cc2c(=Cc3ccccc3)c3ccccc3n21,-24,10,-5,-3,41,·,·,
O=C(c1nnsc1S(=O)(=O)c1ccc(Cl)cc1)N1CCOCC1,24,-4,-1,2,-1,·,·,
O=C(NCCc1c[nH]c2ccccc12)OCc1cn(-c2ccc(Cl)cc2)nn1,·,8,·,·,·,·,·,
COc1ccc2oc(C)c(C(=O)c3ccccc3)c2c1,3,-2,2,-1,-7,419,·,
O=C(C1CCN(c2cncnc2)CC1)N1CCCC1,·,2,·,·,·,·,·,
CCN(CC)CCCN=Cc1c(O)n(Cc2ccccc2)c(=O)c2ccccc12,10,0,79*,1,10,271,-18,MPTP swell DR=12*;MPTP cs DR=>80
